Laboratory results published in ChEMBL document CHEMBL1128250, “Structure-activity studies of 2,3,4,4a,5,9b-hexahydroindeno[1,2-c]pyridines as antispermatogenic agents for male contraception” (1995).
“And” between values parts separate entries of the source, which are not always exact repeats. Equal values may be shown once.

Experiments:
Mus musculus [1] = assay: Tested for its effect on spermatogenic index 3 days after single oral dose (3 mg/kg); assay type: functional
Method in brief: (§1)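 Male CD-1 (ICR) mice, 7 weeks old on arrival, 5 per dose, single gavage of 10 mL/kg on day 0. Vehicle was 0.15 M acetate buffer pH 5, ethanol/Tween-20/water 3:7:90, or 1% Tween-20. Mice were killed with CO2 at 72 h and testes weighed and scored for spermatogenic index (0–6 scale). Results are % reduction versus the vehicle control. Dunnett's one-tailed t-test.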

Mus musculus [2] = assay: Tested for its effect on testes weight 3 days after single oral dose (3 mg/kg); assay type: functional, Testis; method in brief: as §1
Mus musculus [3] = assay: Tested for its effect on testes weight 3 days after single sub cutaneous dose (3 mg/kg); assay type: functional, Testis
Method in brief: (§2)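 Single subcutaneous injection, 10 mL/kg, to male CD-1 mice (5 per dose) in ethanol/Tween-20/water (3:7:90, v/v/v) on day 0. Mice were killed at 72 h; testes were weighed and histology scored for spermatogenic index (0–6). Results are % reduction from the vehicle control, with a 30 mg/kg positive control group. Dunnett's one-tailed t-test.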

Mus musculus [4] = assay: Tested for its effect on testes weight 3 days after single sub cutaneous (10 mg/kg); assay type: functional, Testis; method in brief: as §2
Mus musculus [5] = assay: Tested for its effect on spermatogenic index 3 days after single oral dose (10 mg/kg); assay type: functional; method in brief: as §1
Mus musculus [6] = assay: Tested for its effect on testes weight 3 days after single oral dose (10 mg/kg); assay type: functional, Testis
Method in brief: (§3)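 CD-1 outbred Swiss albino male mice, 5 per dose, single gavage on day 0 at 10 mL/kg. Vehicle was 0.15 M acetate buffer pH 5, ethanol/Tween-20/water (3:7:90), or 1% Tween-20 in water. CO2 euthanasia 72 h later. Testes weighed and histologically scored (spermatogenic index 0–6). Values are % reduction versus the assay's vehicle control. Positive control was 30 mg/kg of the parent compound. Significance by Dunnett's one-tailed t-test, p < 0.05.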

Mus musculus [7] = assay: Tested for its effect on testes weight 3 days after single oral dose (30 mg/kg); assay type: functional, Testis; method in brief: as §3
Mus musculus [8] = assay: Tested for its effect on spermatogenic index 3 days after single sub cutaneous dose (3 mg/kg); assay type: functional; method in brief: as §2
Mus musculus [9] = assay: Tested for its effect on testes weight 3 days after single sub cutaneous dose (30 mg/kg); assay type: functional, Testis; method in brief: as §2
Mus musculus [10] = assay: Tested for its effect on spermatogenic index 3 days after single sub cutaneous dose (10 mg/kg); assay type: functional; method in brief: as §2
Mus musculus [11] = assay: Tested for its effect on spermatogenic index 3 days after single oral dose (30 mg/kg); assay type: functional; method in brief: as §3
Mus musculus [12] = assay: Tested for its effect on testes weight 3 days after single oral dose (90 mg/kg); assay type: functional, Testis; method in brief: as §3
Mus musculus [13] = assay: Tested for its effect on spermatogenic index 3 days after single oral dose (90 mg/kg),; assay type: functional; method in brief: as §3
Mus musculus [14] = assay: Tested for its effect on spermatogenic index 3 days after single oral dose (90 mg/kg); assay type: functional; method in brief: as §3
Mus musculus [15] = assay: Tested for its effect on spermatogenic index 3 days after single oral dose (90 mg/kg) in mice; assay type: functional; method in brief: as §3
Mus musculus [16] = assay: Tested for its effect on mouse testes weight 3 days after single oral dose (90 mg/kg); assay type: functional, Testis; method in brief: as §3
Mus musculus [17] = assay: Tested for its effect on spermatogenic index 3 days after single oral dose (3 mg/kg),; assay type: functional; method in brief: as §1

Compound: CCCOC(=O)c1ccc([C@@H]2c3cc(C)ccc3[C@H]3CN(CC)CC[C@@H]23)cc1.Cl
- Reduction (Mus musculus [1]): 2%
- Reduction (Mus musculus [2]): 11%
- Reduction (Mus musculus [3]): 7%
- Reduction (Mus musculus [4]): 10%
- Reduction (Mus musculus [5]): 33%
- Reduction (Mus musculus [6]): 3%
- Reduction (Mus musculus [7]): 31%
- Reduction (Mus musculus [8]): -1%
- Reduction (Mus musculus [9]): 17%
- Reduction (Mus musculus [10]): 13%
- Reduction (Mus musculus [11]): 56% and 43%

Compound: CCCN1CC[C@H]2[C@H](c3ccc(C)cc3)c3cc(C)ccc3[C@H]2C1.Cl
- Reduction (Mus musculus [12]): 11%
- Reduction (Mus musculus [13]): 0%

Compound: CCN1CCC(=C(c2ccc(C)cc2)c2cccc(C)c2)CC1.Cl
- Reduction (Mus musculus [12]): -5%
- Reduction (Mus musculus [13]): 0%

Compound: CCN1CC[C@H]2[C@H](c3ccc(C(=O)O)cc3)c3cc(C)ccc3[C@H]2C1.Cl (stereo in doubt; (d)-10k)
- Reduction (Mus musculus [1]): 21%
- Reduction (Mus musculus [12]): 27%
- Reduction (Mus musculus [2]): -5%
- Reduction (Mus musculus [5]): 40%
- Reduction (Mus musculus [6]): 26%
- Reduction (Mus musculus [7]): 16%
- Reduction (Mus musculus [14]): 70%
- Reduction (Mus musculus [11]): 67%

Compound: CCN1CC[C@H]2[C@@H](c3ccc(C)cc3)c3cc(C)ccc3[C@H]2C1.Cl
- Reduction (Mus musculus [15]): -9%
- Reduction (Mus musculus [16]): 2%

Compound: CCN1CC[C@H]2[C@H](c3ccccc3)c3ccccc3[C@H]2C1.Cl
- Reduction (Mus musculus [12]): -2%
- Reduction (Mus musculus [13]): 2%

Compound: CCN1CC[C@H]2[C@H](c3ccc(O)cc3)c3cc(C)ccc3[C@H]2C1.Cl
- Reduction (Mus musculus [12]): -1%
- Reduction (Mus musculus [13]): -5%

Compound: Cc1ccc([C@@H]2c3cc(C)ccc3[C@H]3CNCC[C@@H]23)cc1.Cl
- Reduction (Mus musculus [12]): -3%
- Reduction (Mus musculus [13]): -5%

Compound: CCN1CC[C@H]2[C@H](c3ccc(C#N)cc3)c3cc(C)ccc3[C@H]2C1.Cl
- Reduction (Mus musculus [12]): 13%
- Reduction (Mus musculus [13]): -4%

Compound: CCN1CC[C@H]2[C@H](c3cccc(C)c3)c3cc(C)ccc3[C@H]2C1.Cl
- Reduction (Mus musculus [12]): -11%
- Reduction (Mus musculus [13]): -9%

Compound: CCN1CCC(C(c2ccc(C)cc2)c2cccc(C)c2)CC1.Cl (centres undefined)
- Reduction (Mus musculus [17]): 2%
- Reduction (Mus musculus [2]): 2%
- Reduction (Mus musculus [7]): 9%
- Reduction (Mus musculus [11]): -5%

Compound: CCN1CCC(C(O)c2ccc(C)cc2)C(c2ccc(C)cc2)C1.Cl (stereo in doubt; 16a)
- Reduction (Mus musculus [12]): -9%

Compound: CCN1CC[C@H]2[C@H](c3ccc(CO)cc3)c3cc(C)ccc3[C@H]2C1.Cl
- Reduction (Mus musculus [12]): 4%
- Reduction (Mus musculus [13]): -5%
- Reduction (Mus musculus [5]): 20%
- Reduction (Mus musculus [6]): 13%
- Reduction (Mus musculus [7]): 23%
- Reduction (Mus musculus [9]): 6%
- Reduction (Mus musculus [11]): 57%

Compound: CCN1CC[C@H]2[C@H](c3ccc(F)cc3)c3cc(C)ccc3[C@H]2C1.Cl
- Reduction (Mus musculus [12]): 5%
- Reduction (Mus musculus [13]): -5%
